Data reported in PubChem BioAssay AID588421 (The Scripps Research Institute Molecular Screening Center, 2011).
Active and inactive are the calls of the source.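 How the source made its calls: active means IC50 at or below 1 µM; inactive means the rest.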

Target: Protein-arginine deiminase type-4 (Homo sapiens) (UniProt Q9UM07)
Test: recombinant human PAD4 inhibitors – biochemical, BAEE substrate, citrulline absorbance, 0-500 µM range, late-stage follow-up (AID 588421)
Settings: recombinant PAD4, BAEE citrulline colorimetric absorbance
Summary of the method: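 Timing: 15 min preincubation (37 °C), 15 min reaction; assay system: recombinant human PAD4 enzyme (protein-arginine deiminase 4); compound: 7 doses, 0–500 µM; signal: colorimetric absorbance of citrulline product at 540 nm; medium: pH 7.6 Tris, CaCl2, DTT; read-out: IC50 from fitted fractional PAD4 activity, citrulline standard curve; also added: 10 mM BAEE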

Chain of Protein-arginine deiminase type-4 (Homo sapiens) (Q9UM07 whole entry, looked up): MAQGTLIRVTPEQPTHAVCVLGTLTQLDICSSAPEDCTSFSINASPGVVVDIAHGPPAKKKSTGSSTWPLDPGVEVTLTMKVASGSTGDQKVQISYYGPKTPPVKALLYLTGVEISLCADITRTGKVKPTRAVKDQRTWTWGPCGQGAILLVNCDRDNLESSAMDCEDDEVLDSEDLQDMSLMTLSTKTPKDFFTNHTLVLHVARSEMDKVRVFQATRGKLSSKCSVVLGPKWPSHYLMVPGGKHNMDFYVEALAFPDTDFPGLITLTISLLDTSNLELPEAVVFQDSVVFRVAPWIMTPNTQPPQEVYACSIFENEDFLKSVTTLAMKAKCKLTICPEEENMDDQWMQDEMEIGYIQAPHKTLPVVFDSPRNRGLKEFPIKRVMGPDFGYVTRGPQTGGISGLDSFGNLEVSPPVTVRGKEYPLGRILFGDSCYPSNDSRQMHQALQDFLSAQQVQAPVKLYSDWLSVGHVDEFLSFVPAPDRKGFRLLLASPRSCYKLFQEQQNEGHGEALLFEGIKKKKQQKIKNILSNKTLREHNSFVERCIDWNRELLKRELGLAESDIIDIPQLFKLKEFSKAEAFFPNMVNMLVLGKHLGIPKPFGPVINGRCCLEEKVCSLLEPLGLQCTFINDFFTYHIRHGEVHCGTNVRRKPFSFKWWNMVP

IC50: inactive
SMILES: COC(=O)c1nc(C(=O)OC)c(NC(C)=O)c(-c2ccccc2Br)c1C
